# Data as given in ChEMBL document CHEMBL1287650, “Structural modification of a specific antimicrobial lead against Helicobacter pylori discovered from traditional Chinese medicine and a structure-activity relationship study” (2010).
# Tests used:
# Type in all cases: functional
# [1] = test system: Helicobacter pylori; test: Antibacterial activity against Helicobacter pylori SS1 assessed as inhibition of visible growth after 96 hrs by agar dilution method; details: SS1, 96 h
# Method in brief: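 Agar dilution on Columbia Blood Agar Base with 7% defibrinated sheep blood; compounds dissolved in minimal DMSO, two-fold serial dilutions mixed into medium. Inoculum: cells in saline at 10⁸ CFU/mL. Incubated 37 °C, 96 h, 5% O₂/10% CO₂/85% N₂. DMSO-only blank and metronidazole positive control run alongside. MIC = lowest concentration completely inhibiting visible growth.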
# [2] = test system: Staphylococcus aureus; test: Antibacterial activity against Staphylococcus aureus ATCC 25923 after 18 hrs; details: ATCC 25923, 18 h
# [3] = test system: Staphylococcus epidermidis; test: Antibacterial activity against Staphylococcus epidermidis ATCC 12228 after 18 hrs; details: ATCC 12228, 18 h
# [4] = test system: Micrococcus luteus; test: Antibacterial activity against Micrococcus luteus ATCC 9341 after 18 hrs; details: ATCC 9341, 18 h
# [5] = test system: Bacillus subtilis; test: Antibacterial activity against Bacillus subtilis CMCC 63501 after 18 hrs; details: CMCC 63501, 18 h
# [6] = test system: Escherichia coli; test: Antibacterial activity against Escherichia coli ATCC 25922 after 18 hrs; details: ATCC 25922, 18 h
# [7] = test system: Shigella flexneri; test: Antibacterial activity against Shigella flexneri F2a after 18 hrs
# [8] = test system: Pseudomonas aeruginosa; test: Antibacterial activity against Pseudomonas aeruginosa ATCC 14502 after 18 hrs; details: ATCC 14502, 18 h
# [9] = test system: Candida albicans; test: Antifungal activity against Candida albicans ATCC 1600 after 48 hrs; details: ATCC 1600, 48 h
# Method in brief: (§1)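 Fungi grown in Sabouraud dextrose broth at 37 °C for 48 h with compounds and positive control dissolved in DMSO; DMSO-only cultures served as blank controls.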
# [10] = Antifungal activity against Saccharomyces sake after 48 hrs; details: Saccharomyces sp.; method in brief: as §1
# [11] = test system: Trichophyton rubrum; test: Antifungal activity against Trichophyton rubrum after 48 hrs; method in brief: as §1
# [12] = test system: Nannizzia gypsea; test: Antifungal activity against Microsporum gypseum after 48 hrs; method in brief: as §1
SMILES,MIC [1],further results
COc1c2occc2c(N)c2ccc(=O)oc12,25 µg/mL,
Cc1cc(=O)oc2cc3occc3cc12,0.39 µg/mL,MIC [2]: > 64 µg/mL; MIC [3]: > 64 µg/mL; MIC [4]: > 64 µg/mL; MIC [5]: > 64 µg/mL; MIC [6]: > 64 µg/mL; MIC [7]: > 64 µg/mL; MIC [8]: > 64 µg/mL; MIC [9]: > 64 µg/mL; MIC [10]: > 64 µg/mL; MIC [11]: > 64 µg/mL; MIC [12]: > 64 µg/mL
CCCOCc1c2ccoc2c(OC)c2oc(=O)ccc12,> 50 µg/mL,
O=Cc1cc(=O)oc2cc3occc3cc12,1.56 µg/mL,
Cc1c2ccoc2cc2oc(=O)ccc12,12.5 µg/mL,
CCc1cc(=O)oc2cc3occc3cc12,6.25 µg/mL,
COc1c2occc2c(Br)c2ccc(=O)oc12,> 50 µg/mL,
COCc1cc2cc3ccc(=O)oc3cc2o1,50 µg/mL,
CCCc1cc(=O)oc2cc3occc3cc12,12.5 µg/mL,
CCOc1c2occc2cc2ccc(=O)oc12,> 50 µg/mL,
CCOC(=O)COc1c2occc2cc2ccc(=O)oc12,> 50 µg/mL,
CC(=O)Oc1c2occc2cc2ccc(=O)oc12,> 50 µg/mL,
COc1c2occc2c(CNc2ccc([N+](=O)[O-])cc2)c2ccc(=O)oc12,> 50 µg/mL,
CC(=O)OCc1cc(=O)oc2cc3occc3cc12,1.56 µg/mL,
O=c1cc(CO)c2cc3ccoc3cc2o1,0.78 µg/mL,
O=c1ccc2cc3cc(CCl)oc3cc2o1,> 50 µg/mL,
CCOCc1cc2cc3ccc(=O)oc3cc2o1,> 50 µg/mL,
O=c1cc(-c2ccccc2)c2cc3ccoc3cc2o1,12.5 µg/mL,
COc1c2occc2c(S(=O)(=O)OC)c2ccc(=O)oc12,> 50 µg/mL,
COc1c2occc2c(S(N)(=O)=O)c2ccc(=O)oc12,> 50 µg/mL,
COc1ccc(NS(=O)(=O)c2c3ccoc3c(OC)c3oc(=O)ccc23)cc1,> 50 µg/mL,
CCN(CC)S(=O)(=O)c1c2ccoc2c(OC)c2oc(=O)ccc12,> 50 µg/mL,
O=c1ccc2cc3cc(Br)oc3cc2o1,6.25 µg/mL,
COc1ccc(NCc2c3ccoc3c(OC)c3oc(=O)ccc23)cc1,12.5 µg/mL,
CC(=O)OCc1cc2cc3ccc(=O)oc3cc2o1,> 50 µg/mL,

SMILES,MIC [1],further results
COc1c2occc2c([N+](=O)[O-])c2ccc(=O)oc12,1.56 µg/mL,MIC [2]: > 64 µg/mL; MIC [3]: > 64 µg/mL; MIC [4]: > 64 µg/mL; MIC [5]: > 64 µg/mL; MIC [6]: > 64 µg/mL; MIC [7]: > 64 µg/mL; MIC [8]: > 64 µg/mL; MIC [9]: > 64 µg/mL; MIC [10]: > 64 µg/mL; MIC [11]: > 64 µg/mL; MIC [12]: > 64 µg/mL
Cc1coc2cc3oc(=O)ccc3cc12,12.5 µg/mL,
O=C(O)COc1c2occc2cc2ccc(=O)oc12,> 50 µg/mL,
COc1c2occc2c(CCl)c2ccc(=O)oc12,25 µg/mL,
O=c1ccc2cc3cc([N+](=O)[O-])oc3cc2o1,3.12 µg/mL,
O=c1ccc2cc3ccoc3c(O)c2o1 [XANTHOTOXOL],> 50 µg/mL,
COc1c2occc2cc2ccc(=O)oc12 [METHOXSALEN],25 µg/mL,
Cc1ncc([N+](=O)[O-])n1CCO [METRONIDAZOLE],0.5 µg/mL,
COc1c2occc2c(Cl)c2ccc(=O)oc12,> 50 µg/mL,
CCOCc1c2ccoc2c(OC)c2oc(=O)ccc12,> 50 µg/mL,
O=c1cc(C(F)(F)F)c2cc3ccoc3cc2o1,12.5 µg/mL,
O=c1ccc2cc3ccoc3cc2o1 [PSORALEN],6.25 µg/mL,MIC [2]: > 64 µg/mL; MIC [3]: > 64 µg/mL; MIC [4]: > 64 µg/mL; MIC [5]: > 64 µg/mL; MIC [6]: > 64 µg/mL; MIC [7]: > 64 µg/mL; MIC [8]: > 64 µg/mL; MIC [9]: > 64 µg/mL; MIC [10]: > 64 µg/mL; MIC [11]: > 64 µg/mL; MIC [12]: > 64 µg/mL
CCN(CC)Cc1c2ccoc2c(OC)c2oc(=O)ccc12,> 50 µg/mL,
COc1c2occc2c(S(=O)(=O)Oc2ccccc2)c2ccc(=O)oc12,> 50 µg/mL,
O=c1cc(CBr)c2cc3ccoc3cc2o1,1.56 µg/mL,
CCN(CC)Cc1cc2cc3ccc(=O)oc3cc2o1,> 50 µg/mL,
COc1c2occc2c(/N=C/c2ccccc2)c2ccc(=O)oc12,> 50 µg/mL,
CC(=O)Oc1c2occc2c([N+](=O)[O-])c2ccc(=O)oc12,25 µg/mL,
CCCCOCc1c2ccoc2c(OC)c2oc(=O)ccc12,50 µg/mL,
COCc1c2ccoc2c(OC)c2oc(=O)ccc12,> 50 µg/mL,
O=c1ccc2c([N+](=O)[O-])c3ccoc3c(O)c2o1,25 µg/mL,
O=c1ccc2cc3cc(Cl)oc3cc2o1,6.25 µg/mL,
CCCCOCc1cc2cc3ccc(=O)oc3cc2o1,50 µg/mL,
COc1c2occc2c(S(=O)(=O)Nc2ccc([N+](=O)[O-])cc2)c2ccc(=O)oc12,> 50 µg/mL,
